One block for each compound: values may come before it.
Legend:
Rattus norvegicus [1] = species on record: Rattus norvegicus; assay: Substrate concentration for half maximum-velocity in rat muscle pyruvate kinase was determined.; type: ADME, organism-based; conditions: in vivo
In short: (§1)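 Rat muscle, liver and kidney pyruvate kinase isozymes, isolated as before, with ADP analogues as substrate. Optical density change at 340 nm, 22-24 °C, 1 mL. Five or more substrate concentrations. Km and Vmax come from linear Lineweaver-Burk plots, with Vmax relative to ADP (100).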

Rattus norvegicus [2] = species on record: Rattus norvegicus; assay: Maximum velocity relative to ADP (100) in rat muscle pyruvate kinase was determined; type: ADME, organism-based; conditions: in vivo; in short: as §1
Rattus norvegicus [3] = species on record: Rattus norvegicus; assay: Maximum velocity in rat liver adenylate kinase II relative to ATP(=100); type: ADME, organism-based; conditions: in vivo
In short: (§2)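 Rat liver AK II and AK III, isolated as before. Optical density change at 340 nm followed at 22-24 °C in 1 mL. Five or more substrate concentrations; stocks contained equimolar MgCl2. Vmax comes from linear Lineweaver-Burk plots and is expressed relative to ATP (100).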

Rattus norvegicus [4] = species on record: Rattus norvegicus; assay: Maximum velocity in rat liver adenylate kinase III relative to ATP(=100); type: ADME, organism-based; conditions: in vivo; in short: as §2
[5] = molecular target: GTP:AMP phosphotransferase AK3, mitochondrial (Rattus norvegicus, UniProt P29411); assay: Competitive inhibition of adenylate kinase III in rat liver with respect to ATP; type: tissue-based
In short: (§3)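 Rat liver adenylate kinase isozymes (AK II, AK III), isolated as before. Read as rate of change in optical density at 340 nm, 22-24 °C, 1 mL final volume. Five or more levels of ATP at each of two inhibitor levels, inhibitor at 1-5 times the inhibition constant. Ki taken from replots of inhibitor concentration vs Lineweaver-Burk slopes. Stocks contained equimolar MgCl2.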

[6] = molecular target: Adenylate kinase 2, mitochondrial (Rattus norvegicus, UniProt P29410); assay: Competitive inhibition of adenylate kinase II in rat liver with respect to ATP; type: tissue-based; in short: as §3
[7] = Reaction velocity relative to ATP (=1) in yeast hexokinase was determined at 5 mM concentration.; type: ADME; conditions: 5000 µM
Rattus norvegicus [8] = species on record: Rattus norvegicus; assay: Substrate property, maximum velocity relative to ADP (100) in rat muscle pyruvate kinase was determined; type: ADME, organism-based; conditions: in vivo; in short: as §1
[9] = Substrate property, maximum velocity relative to ADP (100) in rat muscle pyruvate kinase was determined; conditions: in vitro
Rattus norvegicus [10] = species on record: Rattus norvegicus; assay: Substrate property, maximum velocity relative to ADP (100) in rat kidney pyruvate kinase was determined; type: ADME, organism-based; conditions: in vivo; in short: as §1
Rattus norvegicus [11] = species on record: Rattus norvegicus; assay: Substrate concentration for half maximum- reaction velocity in rat liver pyruvate kinase; type: ADME, organism-based; conditions: in vivo; in short: as §1
Rattus norvegicus [12] = species on record: Rattus norvegicus; assay: Substrate property, maximum velocity relative to ADP (100) in rat liver pyruvate kinase was determined; type: ADME, organism-based; conditions: in vivo; in short: as §1
Rattus norvegicus [13] = species on record: Rattus norvegicus; assay: Substrate concentration for half maximum-velocity in rat kidney pyruvate kinase was determined; type: ADME, organism-based; conditions: in vivo; in short: as §1

Sequence of GTP:AMP phosphotransferase AK3, mitochondrial (P29411 whole entry): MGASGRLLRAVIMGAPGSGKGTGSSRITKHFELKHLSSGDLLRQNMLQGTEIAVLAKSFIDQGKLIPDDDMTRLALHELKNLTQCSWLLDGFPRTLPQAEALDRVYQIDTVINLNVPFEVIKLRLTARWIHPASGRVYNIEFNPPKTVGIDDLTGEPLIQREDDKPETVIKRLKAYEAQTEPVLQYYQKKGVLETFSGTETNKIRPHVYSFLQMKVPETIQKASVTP

SMILES: CN(CCCN(C)C(=O)CCCCNc1ncnc2c1ncn2[C@@H]1O[C@H](COP(=O)(O)OP(=O)(O)O)[C@@H](O)[C@H]1O)C(=O)CCCCNC(=O)OCc1ccccc1
Km (Rattus norvegicus [1]): 70 µM
Vmax (Rattus norvegicus [2]): 1.5%

SMILES: CC(=O)NCCCCCCNc1nc2c(N)ncnc2n1[C@@H]1O[C@H](COP(=O)(O)OP(=O)(O)O)[C@@H](O)[C@H]1O
Vmax (Rattus norvegicus [8]): 0%
Vmax [9]: 0%

SMILES: CN(CCCN(C)C(=O)CCCCNc1ncnc2c1ncn2[C@@H]1O[C@H](COP(=O)(O)OP(=O)(O)OP(=O)(O)O)[C@@H](O)[C@H]1O)C(=O)CCCCNC(=O)CI
Velocity relative to ATP [7]: 0.73

SMILES: Nc1ncnc2c1nc(NCCCCCCCCNC(=O)CI)n2[C@@H]1O[C@H](COP(=O)(O)OP(=O)(O)OP(=O)(O)O)[C@@H](O)[C@H]1O
Velocity relative to ATP [7]: 0.54

Now from value to compound:

Vmax (Rattus norvegicus [3]): 0%
Vmax (Rattus norvegicus [4]): 0%
Ki [5]: 0.9 mM
Ki [6]: 1.1 mM
SMILES: CC(=O)N(C)CCCCN(C)c1ncnc2c1ncn2[C@@H]1O[C@H](COP(=O)(O)OP(=O)(O)OP(=O)(O)O)[C@@H](O)[C@H]1O

Velocity relative to ATP [7]: 1.8
SMILES: O=C(CI)NCCCCCCCCNc1ncnc2c1ncn2[C@@H]1O[C@H](COP(=O)(O)OP(=O)(O)OP(=O)(O)O)[C@@H](O)[C@H]1O

Velocity relative to ATP [7]: 1.2
SMILES: CN(CCCCN(C)c1ncnc2c1ncn2[C@@H]1O[C@H](COP(=O)(O)OP(=O)(O)OP(=O)(O)O)[C@@H](O)[C@H]1O)C(=O)CCCNC(=O)CI

Vmax (Rattus norvegicus [8]): 20%
Km (Rattus norvegicus [1]): 3600 µM
Vmax (Rattus norvegicus [10]): 18%
Km (Rattus norvegicus [11]): 700 µM
Vmax (Rattus norvegicus [12]): 21%
Km (Rattus norvegicus [13]): 1700 µM
SMILES: CC(=O)N(C)CCCCN(C)c1ncnc2c1ncn2[C@@H]1O[C@H](COP(=O)(O)OP(=O)(O)O)[C@@H](O)[C@H]1O

— ChEMBL document CHEMBL1122036, “Use of adenine nucleotide derivatives to assess the potential of exo-active-site-directed reagents as species- or isozyme-specific enzyme inactivators. 3. Synthesis of adenosine 5'-triphosphate derivatives with N6- or 8-substituents bearing iodoacetyl groups” (J Med Chem, 1982)
